Measured values reported in ChEMBL document CHEMBL1134346, “Labeling and evaluation of N-[11C]methylated quinoline-2-carboxamides as potential radioligands for visualization of peripheral benzodiazepine receptors” (J Med Chem, 2001).

Species on record: Rattus norvegicus
Assay: Tissue (spleen) distribution in Albino male CD rats after 5 minutes expressed as percent of injected dose per gram of organ.
Assay type: ADME, organism-based
Conditions: in vivo
How it was run: (§1)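 Male albino CD rats (225-250 g) received the 11C-labelled radioligand in saline by tail-vein injection. Three rats per time point were decapitated under light ether anaesthesia at 5, 15, 30, 60 or 90 min. Blood was collected heparinized and plasma separated by centrifugation. The pituitary was dissected from the brain. Lung, liver (three-lobe pieces) and right deltoid muscle were sampled, washed in cold saline, gamma-counted and weighed. Results are %I.D./g.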

I.D./g [%] | Compound
0.28 | Cc1c(C(=O)N(C)Cc2ccccc2)nc2ccccc2c1-c1ccccc1

Species on record: Rattus norvegicus
Assay: Tissue (spleen) distribution in Albino male CD rats after 60 minutes expressed as percent of injected dose per gram of organ.
Assay type: ADME, organism-based
Conditions: in vivo, 1 h

I.D./g [%] | Compound
1.55 | Cc1c(C(=O)N(C)Cc2ccccc2)nc2ccccc2c1-c1ccccc1

Species on record: Rattus norvegicus
Assay: Tissue (testicle) distribution in Albino male CD rats after 15 minutes expressed as percent of injected dose per gram of organ.
Assay type: ADME, organism-based
Conditions: in vivo, 0.25 h
How it was run: as §1

I.D./g [%] | Compound
0.12 | Cc1c(C(=O)N(C)Cc2ccccc2)nc2ccccc2c1-c1ccccc1

Species on record: Rattus norvegicus
Assay: Tissue (liver) distribution in Albino male CD rats after 15 minutes expressed as percent of injected dose per gram of organ.
Assay type: ADME, organism-based
Conditions: in vivo, 0.25 h
How it was run: (§2)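 Radioligand given in saline into tail vein of male albino CD rats (225-250 g); 100-200 µCi per animal, 1-2 Ci/µmol at injection depending on radioligand. Three rats per time point were decapitated under light ether anaesthesia. Blood, plasma, brain regions and washed organs were weighed and gamma-counted. Uptake is %I.D./g tissue, mean ± SD.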

I.D./g [%] | Compound
0.59 | Cc1c(C(=O)N(C)Cc2ccccc2)nc2ccccc2c1-c1ccccc1

Species on record: Rattus norvegicus
Assay: Tissue (liver) distribution in Albino male CD rats after 30 minutes expressed as percent of injected dose per gram of organ.
Assay type: ADME, organism-based
Conditions: in vivo, 0.5 h
How it was run: as §1

I.D./g [%] | Compound
0.43 | Cc1c(C(=O)N(C)Cc2ccccc2)nc2ccccc2c1-c1ccccc1

Species on record: Rattus norvegicus
Assay: Tissue (liver) distribution in Albino male CD rats after 5 minutes expressed as percent of injected dose per gram of organ.
Assay type: ADME, organism-based
Conditions: in vivo
How it was run: as §1

I.D./g [%] | Compound
0.37 | Cc1c(C(=O)N(C)Cc2ccccc2)nc2ccccc2c1-c1ccccc1

Species on record: Rattus norvegicus
Assay: Tissue (liver) distribution in Albino male CD rats after 90 minutes expressed as percent of injected dose per gram of organ.
Assay type: ADME, organism-based
Conditions: in vivo, 1.5 h
How it was run: as §1

I.D./g [%] | Compound
0.4 | Cc1c(C(=O)N(C)Cc2ccccc2)nc2ccccc2c1-c1ccccc1

Molecular target: Translocator protein (Rattus norvegicus) (UniProt P16257)
Assay: Tissue (lung) concentration of radioactivity at 30 min post-injection into Albino male CD rats after pretreatment with cold PK 11195.
Assay type: functional
Conditions: not given
How it was run: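 Blocking study in male albino CD rats, five per group. Immediately before the 11C radioligand (in saline, i.v. tail vein), rats received 30 µL tail-vein PK 11195 (5 mg/kg; 1.4-1.6 mg) in DMSO:EtOH 1:1, or vehicle. Rats were decapitated at 30 min. Tissues were dissected, washed, gamma-counted and weighed as in the biodistribution study. Results are %I.D./g.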

Sequence of Translocator protein (Rattus norvegicus) (P16257 whole entry, looked up): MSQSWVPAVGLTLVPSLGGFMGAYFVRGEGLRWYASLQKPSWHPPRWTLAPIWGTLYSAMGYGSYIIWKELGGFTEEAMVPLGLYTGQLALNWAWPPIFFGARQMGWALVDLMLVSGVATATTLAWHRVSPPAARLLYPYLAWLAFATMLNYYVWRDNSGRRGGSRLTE

I.D./g [%] | Compound
< 0.05 | Cc1c(C(=O)N(C)Cc2ccccc2)nc2ccccc2c1-c1ccccc1

Species on record: Rattus norvegicus
Assay: Tissue (lung) distribution in Albino male CD rats after 5 minutes expressed as percent of injected dose per gram of organ.
Assay type: ADME, organism-based
Conditions: in vivo
How it was run: as §1

I.D./g [%] | Compound
4 | Cc1c(C(=O)N(C)Cc2ccccc2)nc2ccccc2c1-c1ccccc1

Species on record: Rattus norvegicus
Assay: Tissue (blood) distribution in Albino male CD rats after 30 minutes expressed as percent of injected dose per gram of organ.
Assay type: ADME, organism-based
Conditions: in vivo, 0.5 h
How it was run: as §2

I.D./g [%] | Compound
0.06 | Cc1c(C(=O)N(C)Cc2ccccc2)nc2ccccc2c1-c1ccccc1

Species on record: Rattus norvegicus
Assay: Tissue (blood) distribution in Albino male CD rats after 5 minutes expressed as percent of injected dose per gram of organ.
Assay type: ADME, organism-based
Conditions: in vivo
How it was run: as §2

I.D./g [%] | Compound
0.2 | Cc1c(C(=O)N(C)Cc2ccccc2)nc2ccccc2c1-c1ccccc1

Species on record: Rattus norvegicus
Assay: Tissue (adrenal gland) concentration of radioactivity at 30 min post-injection into Albino male CD rats with vehicle.
Assay type: ADME, organism-based
Conditions: in vivo, 0.5 h
How it was run: (§3)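 Separate groups of five rats received tail-vein PK 11195 (1.4-1.6 mg; 5 mg/kg) in 30 µL DMSO:EtOH 1:1, or vehicle alone, immediately before iv radioligand (90-170 µCi in saline, 0.9-1 Ci/µmol). Rats were decapitated at 30 min and tissues gamma-counted; values are %I.D./g.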

I.D./g [%] | Compound
0.62 | Cc1c(C(=O)N(C)Cc2ccccc2)nc2ccccc2c1-c1ccccc1

Species on record: Rattus norvegicus
Assay: Tissue (adrenal gland) distribution in Albino male CD rats after 60 minutes expressed as percent of injected dose per gram of organ.
Assay type: ADME, organism-based
Conditions: in vivo, 1 h
How it was run: as §2

I.D./g [%] | Compound
4 | Cc1c(C(=O)N(C)Cc2ccccc2)nc2ccccc2c1-c1ccccc1

Species on record: Rattus norvegicus
Assay: Tissue (adrenal gland) distribution in Albino male CD rats after 90 minutes expressed as percent of injected dose per gram of organ.
Assay type: ADME, organism-based
Conditions: in vivo, 1.5 h
How it was run: as §2

I.D./g [%] | Compound
3.74 | Cc1c(C(=O)N(C)Cc2ccccc2)nc2ccccc2c1-c1ccccc1

Species on record: Rattus norvegicus
Assay: Tissue (spleen) distribution in Albino male CD rats after 30 minutes expressed as percent of injected dose per gram of organ.
Assay type: ADME, organism-based
Conditions: in vivo, 0.5 h
How it was run: as §1

I.D./g [%] | Compound
1.46 | Cc1c(C(=O)N(C)Cc2ccccc2)nc2ccccc2c1-c1ccccc1

Species on record: Rattus norvegicus
Assay: Tissue (muscle) distribution in Albino male CD rats after 5 minutes expressed as percent of injected dose per gram of organ.
Assay type: ADME, organism-based
Conditions: in vivo
How it was run: as §1

I.D./g [%] | Compound
0.19 | Cc1c(C(=O)N(C)Cc2ccccc2)nc2ccccc2c1-c1ccccc1

Species on record: Rattus norvegicus
Assay: Tissue (cortex) concentration of radioactivity at 30 min post-injection into Albino male CD rats with vehicle.
Assay type: ADME, organism-based
Conditions: in vivo, 0.5 h
How it was run: as §3

I.D./g [%] | Compound
0.02 | Cc1c(C(=O)N(C)Cc2ccccc2)nc2ccccc2c1-c1ccccc1

Species on record: Rattus norvegicus
Assay: Tissue (cortex) distribution in Albino male CD rats after 15 minutes expressed as percent of injected dose per gram of organ.
Assay type: ADME, organism-based
Conditions: in vivo, 0.25 h
How it was run: as §2

I.D./g [%] | Compound
0.17 | Cc1c(C(=O)N(C)Cc2ccccc2)nc2ccccc2c1-c1ccccc1

Species on record: Rattus norvegicus
Assay: Tissue (cortex) distribution in Albino male CD rats after 30 minutes expressed as percent of injected dose per gram of organ.
Assay type: ADME, organism-based
Conditions: in vivo, 0.5 h
How it was run: as §2

I.D./g [%] | Compound
0.09 | Cc1c(C(=O)N(C)Cc2ccccc2)nc2ccccc2c1-c1ccccc1

Species on record: Rattus norvegicus
Assay: Tissue (cortex) distribution in Albino male CD rats after 5 minutes expressed as percent of injected dose per gram of organ.
Assay type: ADME, organism-based
Conditions: in vivo
How it was run: as §2

I.D./g [%] | Compound
0.25 | Cc1c(C(=O)N(C)Cc2ccccc2)nc2ccccc2c1-c1ccccc1
